Here are results for twelve compounds from ChEMBL document CHEMBL3580559, “Antimalarial 5,6-Dihydro-α-pyrones from Cryptocarya rigidifolia: Related Bicyclic Tetrahydro-α-Pyrones Are Artifacts1” (J Nat Prod, 2015).

Assay [1] relates to A2780. The assay can be described thus: Antiproliferative activity against human A2780 cells assessed as inhibition of cell growth incubated for 2 days by alamar blue assay. Format: cell-based. The conditions noted are these: A2780, 48 h. Background: Resazurin is reduced to fluorescent resorufin, in cell work by metabolically active cells.
For assay [2], the system named is Plasmodium falciparum. The assay can be described thus: Antimalarial activity against chloroquine/mefloquine-resistant Plasmodium falciparum Dd2 incubated for 72 hrs by SYBR green I-based fluorescence assay. Format: functional, organism-based. The conditions noted are these: Dd2, 72 h. In outline:
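Parasite growth of P. falciparum Dd2 (chloroquine/mefloquine-resistant) measured after 72 h compound treatment with the SYBR green I-based fluorescence assay; artemisinin run as positive control; IC50 values reported.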

SMILES strings stand for the structures.

By IC50 is commonly meant the concentration at which inhibition is half-maximal. As for `CCCCCCCCCCCCC[C@@H](O)C[C@H]1CC=CC(=O)O1`, the results for the IC50 in assay [1] and in assay [2] were above 10 µM and 9.2 µM, respectively.

As for `CCCCCCCCCCCCCCC[C@@H](O)C[C@H](O)C[C@H]1CC=CC(=O)O1`, the figures for the IC50 in assay [1] and in assay [2] were above 10 µM and 5.8 µM, respectively.

For `CCCCCC/C=C\CCCCCCC[C@@H](O)C[C@H]1CC=CC(=O)O1`, the IC50 in assay [1] was 8.6 µM; in assay [2], 5.5 µM.

As to `CCCCCCCC/C=C\CCCCCCC[C@H](O)C[C@H]1CC=CC(=O)O1`, the IC50 in assay [1] was above 10 µM; in assay [2] it was 7.4 µM.

On to `CCCCCCCC(O)CCCCCCC/C=C/[C@H](O)C[C@H]1CC=CC(=O)O1` (stereo partly drawn), for which the IC50 in assay [1] was above 10 µM; in assay [2], 9 µM.

Consider `CCCCCCCC/C=C\CCCCCC(O)CC1C[C@H]2C[C@H](CC(=O)O2)O1` (stereo partly drawn), for which the figures for the IC50 in assay [1] and in assay [2] were above 10 µM and 4 µM, respectively.

With `CCCCCCCCCCC/C=C\CCCCCCCC1C[C@H]2C[C@H](CC(=O)O2)O1` (stereo partly drawn), the values for the IC50 in assay [1] and in assay [2] were above 10 µM and 6 µM, respectively.

With `CCCCCCCCCCCCC(O)CC1C[C@H]2C[C@H](CC(=O)O2)O1` (stereo partly drawn), the IC50 in assay [1] and in assay [2] was above 10 µM in each case.

Consider `CCCCCCCCCCCCCCC[C@@H](O)C[C@H]1C[C@H]2C[C@H](CC(=O)O2)O1`, for which the IC50 in assay [1] and in assay [2] was above 10 µM in each case.

Turning to `CCCCCC/C=C\CCCCCCC[C@@H]1C[C@H]2C[C@H](CC(=O)O2)O1`, the IC50 in assay [1] and in assay [2] was above 10 µM in each case.

For the compound `CCCCCCCC(O)CCCCCCC/C=C/[C@H]1C[C@H]2C[C@H](CC(=O)O2)O1` (stereo partly drawn), the IC50 in assay [1] and in assay [2] was above 10 µM in each case.

Compound `C[C@@H]1CC[C@H]2[C@@H](C)C(=O)O[C@@H]3O[C@@]4(C)CC[C@@H]1[C@]32OO4` [ARTEMISININ] came in with an IC50 in assay [2] of 0.007 µM.
